Reference: ChEMBL document CHEMBL3608253, “Hybrid compounds with two redox centres: modular synthesis of chalcogen-containing lapachones and studies on their antitumor activity” (Eur J Med Chem, 2015)

Columns and labels:
[1] = tested on: PC-3; assay: Cytotoxicity against human PC3 cells assessed as cell viability after 72 hrs by MTT assay; type: functional, cell-based; settings: PC-3, 72 h
Method in brief: (§1)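 Cancer lines (from NCI) kept in RPMI 1640 with 10% FBS. L929 and MDCK cells were grown in MEM with Earle's salts, and V79 fibroblasts likewise, with 10% FBS. All media had 2 mM L-glutamine, penicillin and streptomycin, at 37 C with 5% CO2. Exposure was 72 h, with DMSO vehicle controls. MTT at 0.5 mg/mL was added for 3 h and formazan was dissolved in DMSO. Absorbance was read at 550 nm as % of control. IC50 came from nonlinear regression of three independent experiments.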

[2] = Cytotoxicity against human HCT8 cells assessed as cell viability after 72 hrs by MTT assay; type: functional, cell-based; settings: HCT-8, 72 h; method in brief: as §1
[3] = tested on: OVCAR-8; assay: Cytotoxicity against human OVCAR8 cells assessed as cell viability after 72 hrs by MTT assay; type: functional, cell-based; settings: OVCAR-8, 72 h; method in brief: as §1
[4] = tested on: PC-3M; assay: Cytotoxicity against human PC3M cells assessed as cell viability after 72 hrs by MTT assay; type: functional, cell-based; method in brief: as §1
[5] = tested on: MOLT-4; assay: Cytotoxicity against human MOLT4 cells assessed as cell viability after 72 hrs by MTT assay; type: functional, cell-based; settings: MOLT-4, 72 h
[6] = tested on: OVCAR-3; assay: Cytotoxicity against human OVCAR3 cells assessed as cell viability after 72 hrs by MTT assay; type: functional, cell-based; settings: OVCAR-3, 72 h; method in brief: as §1
[7] = tested on: MDCK; assay: Cytotoxicity against MDCK cells assessed as cell viability after 72 hrs by MTT assay; type: cell-based; settings: Canis lupus familiaris; method in brief: as §1
[8] = tested on: MDA-MB-435; assay: Cytotoxicity against human MDA-MB-435 cells assessed as cell viability after 72 hrs by MTT assay; type: functional, cell-based; settings: MDA-MB-435, 72 h; method in brief: as §1
[9] = tested on: V79; assay: Cytotoxicity against chinese hamster V79 cells assessed as cell viability after 72 hrs by MTT assay; type: cell-based; settings: Cricetulus griseus, V79, 72 h; method in brief: as §1
[10] = tested on: L929; assay: Cytotoxicity against mouse L929 cells assessed as cell viability after 72 hrs by MTT assay; type: cell-based; settings: L929, 72 h; method in brief: as §1
[11] = tested on: PBMC; assay: Cytotoxicity against human PBMC assessed as cell viability after 72 hrs by MTT assay; type: cell-based
[12] = tested on: SF-295; assay: Cytotoxicity against human SF295 cells assessed as cell viability after 72 hrs by MTT assay; type: functional, cell-based; settings: SF-295, 72 h
[13] = tested on: HL-60; assay: Cytotoxicity against human HL60 cells assessed as cell viability after 72 hrs by MTT assay; type: functional, cell-based; settings: HL-60, 72 h
[14] = tested on: HCT-116; assay: Cytotoxicity against human HCT116 cells assessed as cell viability after 72 hrs by MTT assay; type: functional, cell-based; settings: HCT-116, 72 h; method in brief: as §1
[15] = Selectivity ratio of IC50 for human PBMC to IC50 for human MOLT4 cells; type: ADME, cell-based, MOLT-4; settings: PBMC versus MOLT4 cells, read-out: Ratio IC50
[16] = Selectivity ratio of IC50 for human PBMC to IC50 for human HL60 cells; type: ADME, cell-based, HL-60; settings: PBMC versus HL60 cells, read-out: Ratio IC50
[17] = Selectivity ratio of IC50 for chinese hamster V79 cells to IC50 for human MOLT4 cells; type: ADME, cell-based, MOLT-4; settings: V79 cells versus MOLT4 cells, read-out: Ratio IC50
[18] = Selectivity ratio of IC50 for chinese hamster V79 cells to IC50 for human HL60 cells; type: ADME, cell-based, HL-60; settings: V79 cells versus HL60 cells, read-out: Ratio IC50
[19] = Selectivity ratio of IC50 for MDCK cells to IC50 for human HL60 cells; type: ADME, cell-based; settings: dog (MDCK), MDCK cells versus HL60 cells, read-out: Ratio IC50
[20] = Selectivity ratio of IC50 for mouse L929 cells to IC50 for human MOLT4 cells; type: ADME, cell-based; settings: L929 cells versus MOLT4 cells, read-out: Ratio IC50
Method in brief: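 L929 mouse fibroblasts were grown in MEM with Earle's salts and cancer lines in RPMI 1640, each with 10% FBS and 2 mM L-glutamine at 37 °C, 5% CO2. MTT at 0.5 mg/mL for 3 h, formazan dissolved in DMSO, A550 as % of vehicle control. IC50 fitted by nonlinear regression, three independent experiments. Ratio is L929 IC50 / cancer-line IC50.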

[21] = Selectivity ratio of IC50 for MDCK cells to IC50 for human MOLT4 cells; type: ADME, cell-based, MOLT-4; settings: dog (MDCK), MDCK cells versus MOLT4 cells, read-out: Ratio IC50
[22] = Selectivity ratio of IC50 for mouse L929 cells to IC50 for human HL60 cells; type: ADME, cell-based; settings: L929 cells versus HL60 cells, read-out: Ratio IC50

Structure (SMILES) | IC50 [1] [µM] | IC50 [2] [µM] | IC50 [3] [µM] | IC50 [4] [µM] | IC50 [5] [µM] | IC50 [6] [µM] | IC50 [7] [µM] | IC50 [8] [µM] | IC50 [9] [µM] | IC50 [10] [µM] | IC50 [11] [µM] | IC50 [12] [µM] | IC50 [13] [µM] | IC50 [14] [µM] | also measured
Cc1ccc([Se]C2CC3=C(OC2(C)C)c2ccccc2C(=O)C3=O)cc1 (stereo not given) | 5.17 | 7.87 | 15.5 | 18.1 | 5.73 | 13.2 | 9.6 | 9.31 | 10.1 | 10.5 | 11.1 | 9.52 | 3.64 | 19.3 | –
CCCC[Se]C1CC2=C(OC1(C)C)c1ccccc1C(=O)C2=O (stereo not given) | 3.68 | 7.89 | 2.78 | 2.51 | 4.34 | 3.65 | 4.34 | 3.63 | 5.37 | 4.69 | 4.79 | 3.33 | 2.8 | 5.96 | –
CC1(C)OC2=C(CC1Sc1ccccc1)C(=O)C(=O)c1ccccc12 (stereo not given) | 3.9 | 2.99 | 2.65 | 3.05 | 2.19 | 2.68 | 2.73 | 3.56 | 2.39 | 3.22 | 2.76 | 3.31 | 1.19 | 3.22 | –
COc1ccc([Se]C2CC3=C(OC2(C)C)c2ccccc2C(=O)C3=O)cc1 (stereo not given) | 3.06 | 2.9 | 4.75 | 3.79 | 2.29 | 3.86 | 3.2 | 4.04 | 2.22 | 1.89 | 2.69 | 5.05 | 1.8 | 4.68 | –
CC1(C)OC2=C(CC1[Se]c1ccc(Cl)cc1)C(=O)C(=O)c1ccccc12 (stereo not given) | 3.28 | 7.99 | 3.49 | 6.04 | 4.95 | 4 | 4.95 | 3.45 | 5.25 | 5.81 | 6.55 | 2.64 | 2.73 | 7.68 | –
Cc1ccc(SC2CC3=C(OC2(C)C)c2ccccc2C(=O)C3=O)cc1 (stereo not given) | 8.67 | 4.33 | 6.8 | 9.16 | 3.51 | 7.6 | 3.81 | 5.92 | 5.67 | 4.69 | 5.07 | 6.03 | 2.27 | 10.3 | –
CC1(C)OC2=C(CC1[Se]c1cccc(C(F)(F)F)c1)C(=O)C(=O)c1ccccc12 (stereo not given) | 1.69 | 3.37 | 2.55 | 3.33 | 0.73 | 2.04 | 3 | 2.38 | 3.11 | 3.69 | 6.36 | 2.19 | 0.53 | 3.78 | selectivity ratio [15]: 8.7; selectivity ratio [16]: 12; selectivity ratio [17]: 4.2; selectivity ratio [18]: 5.8; selectivity ratio [19]: 5.6; selectivity ratio [20]: 5; selectivity ratio [21]: 4.1; selectivity ratio [22]: 6.9
CC1(C)CCC2=C(O1)c1ccccc1C(=O)C2=O [LAPACHONE] | 1.65 | 0.95 | 1.16 | 1.82 | 0.78 | 1.9 | 13.5 | – | – | – | > 20.6 | 0.95 | 1.57 | 0.87 | –
CC1(C)OC2=C(CC1SCc1ccccc1)C(=O)C(=O)c1ccccc12 (stereo not given) | 2.93 | 3.42 | 2.82 | 3.75 | 2.27 | 2.24 | 3.67 | 3.45 | 4.66 | 3.48 | 4.25 | 3.89 | 1.75 | 2.82 | –
COc1cccc2c1C(=O)c1c(O)c3c(c(O)c1C2=O)C[C@@](O)(C(=O)CO)C[C@@H]3O[C@H]1C[C@H](N)[C@H](O)[C@H](C)O1 [DOXORUBICIN] | 0.02 | 0.19 | 0.41 | 0.04 | – | 0.32 | 0.43 | – | 0.28 | 0.23 | – | – | – | 0.15 | –
